# The source made the active and inactive calls. The calls are words filed in the database; no cut-off is given here.
# Assays:
# [1] = test system: Enterococcus faecalis; assay: Antibacterial activity against Enterococcus faecalis assessed as reduction in microbial growth by two fold microdilution method; assay type: functional
# [2] = test system: Escherichia coli; assay: Antibacterial activity against Escherichia coli ATCC 25922 assessed as reduction in microbial growth by two fold microdilution method; assay type: functional
# [3] = test system: Pseudomonas aeruginosa; assay: Antibacterial activity against Pseudomonas aeruginosa ATCC 27853 assessed as reduction in microbial growth by two fold microdilution method; assay type: functional
# [4] = test system: Acinetobacter baumannii; assay: Antibacterial activity against Acinetobacter baumannii assessed as reduction in microbial growth by two fold microdilution method; assay type: functional
# [5] = test system: Staphylococcus aureus; assay: Antibacterial activity against Staphylococcus aureus ATCC 29213 assessed as reduction in microbial growth by two fold microdilution method; assay type: functional
# [6] = test system: Escherichia coli; assay: Antibacterial activity against Escherichia coli assessed as reduction in microbial growth by two fold microdilution method; assay type: functional
# [7] = test system: Pseudomonas aeruginosa; assay: Antibacterial activity against Pseudomonas aeruginosa assessed as reduction in microbial growth by two fold microdilution method; assay type: functional
# [8] = test system: Staphylococcus aureus; assay: Antibacterial activity against methicillin-resistant Staphylococcus aureus assessed as reduction in microbial growth by two fold microdilution method; assay type: functional
# Summary of the method: (§1)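 MIC determined by the standard two-fold broth micro-dilution assay, with norfloxacin and ciprofloxacin as reference agents.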
# [9] = test system: Staphylococcus aureus; assay: Antibacterial activity against methicillin-resistant Staphylococcus aureus assessed as reduction in bacterial growth at 50 to 300 ug/ml measured after 14 passages; assay type: functional, organism-based; settings: dose 50-300 µg/ml
# [10] = test system: Klebsiella pneumoniae; assay: Antibacterial activity against Klebsiella pneumonia assessed as reduction in microbial growth by two fold microdilution method; assay type: functional
# [11] = test system: Staphylococcus aureus; assay: Antibacterial activity against Staphylococcus aureus assessed as reduction in microbial growth by two fold microdilution method; assay type: functional; summary of the method: as §1
# [12] = test system: Staphylococcus aureus; assay: Antibacterial activity against Staphylococcus aureus ATCC 25923 assessed as reduction in microbial growth by two fold microdilution method; assay type: functional
# [13] = test system: Staphylococcus aureus; assay: microbe, parasite or virus in culture; settings: ATCC 25923
# [14] = test system: Staphylococcus aureus; assay: microbe, parasite or virus in culture
# [15] = test system: Klebsiella pneumoniae; assay: Antibacterial activity against Klebsiella pneumonia in presence of (E)-1-cyclopropyl-6-fluoro-7-(4-(2-((2-methoxy-2-oxoethoxy)imino)-2-(thiazol-2-yl)ethyl)piperazin-1-yl)-4-oxo-1,4-dihydroquinoline-3-carboxylic acid (reference value: 2 ug/ml)
# [16] = test system: Staphylococcus aureus; assay: Potency index, ratio of norfloxacin MIC to test compound MIC for antibacterial activity against methicillin-resistant Staphylococcus aureus assessed as reduction in microbial growth by two fold microdilution method; assay type: functional
# [17] = test system: Staphylococcus aureus; assay: Potency index, ratio of norfloxacin MIC to test compound MIC for antibacterial activity against Staphylococcus aureus ATCC 29213 assessed as reduction in microbial growth by two fold microdilution method; assay type: functional
SMILES,MIC [1] [µg/mL],MIC [2] [µg/mL],MIC [3] [µg/mL],MIC [4] [µg/mL],MIC [5] [µg/mL],MIC [6] [µg/mL],MIC [7] [µg/mL],MIC [8] [µg/mL],Activity [9],MIC [10] [µg/mL],MIC [11] [µg/mL],MIC [12] [µg/mL],MIC [13] [µg/mL],MIC [14] [µg/mL],MIC [15] [µg/mL],Ratio [16],Ratio [17]
CO/N=C(\CN1CCN(c2cc3c(cc2F)c(=O)c(C(=O)O)cn3C2CC2)CC1)c1nccs1,0.25,256,2,1,0.25,0.25,0.25,0.25,inactive,256,0.25,0.25,–,–,–,–,–
O=C(O)c1cn(C2CC2)c2cc(N3CCNCC3)c(F)cc2c1=O [CIPROFLOXACIN],2,–,1,–,0.5,–,–,8,–,2,2,2,1,2,0.125,–,–
CC(C)(C)O/N=C(\CN1CCN(c2c(F)cc3c(=O)c(C(=O)O)cn(C4CC4)c3c2Cl)CC1)c1nccs1,0.25,0.25,0.25,0.25,0.25,4,0.25,0.25,inactive,256,0.25,0.5,–,–,–,–,–
CO/N=C(\CN1CCN(c2c(F)cc3c(=O)c(C(=O)O)cn(C4CC4)c3c2Cl)CC1)c1nccs1,0.25,0.25,0.25,0.25,0.25,0.25,1,0.25,inactive,0.25,0.25,0.5,–,–,–,–,–
CCO/N=C(\CN1CCN(c2c(F)cc3c(=O)c(C(=O)O)cn(C4CC4)c3c2Cl)CC1)c1nccs1,0.25,256,0.25,0.25,0.25,0.25,0.25,0.25,inactive,256,0.25,0.5,–,–,–,–,–
C=CCO/N=C(\CN1CCN(c2cc3c(cc2F)c(=O)c(C(=O)O)cn3CC)CC1)c1nccs1,1,0.5,4,0.25,2,0.25,0.25,0.25,inactive,256,0.25,0.5,–,–,–,64,–
CCn1cc(C(=O)O)c(=O)c2cc(F)c(N3CCN(CC(=O)c4nccs4)CC3)cc21,2,64,2,16,1,32,4,4,–,32,4,2,–,–,–,4,16
CCn1cc(C(=O)O)c(=O)c2cc(F)c(N3CCN(C/C(=N\OCC(=O)OC)c4nccs4)CC3)cc21,0.25,0.25,0.25,1,2,32,0.25,0.25,–,256,4,0.25,–,–,–,64,–
CCO/N=C(\CN1CCN(c2cc3c(cc2F)c(=O)c(C(=O)O)cn3CC)CC1)c1nccs1,16,256,8,2,4,0.25,0.25,0.25,–,256,8,0.5,–,–,–,64,–
CCn1cc(C(=O)O)c(=O)c2cc(F)c(N3CCN(C/C(=N\OC)c4nccs4)CC3)cc21,4,256,8,0.25,0.25,0.25,0.25,0.25,inactive,256,2,0.5,–,–,–,64,–
